Measured values reported in ChEMBL document CHEMBL3272249, “Esters of N-tert-butylarterenol. Long-acting new bronchodilators with reduced cardiac effects” (J Med Chem, 1976).

Legend:
Canis familiaris [1] = experiment: Bronchodilator activity in dog assessed as time of inhibition of carbachol or histamine-induced bronchoconstriction at 530 to 1060 mg/kg, it relative to control; type: functional, Canis lupus familiaris; conditions: dose mg/kg 530-1060; route endotracheal
Outline: (§1)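 Anesthetized dogs with an airway cannula and a nonbreathing valve. Bronchoconstriction was induced by iv carbachol (2–4 μg/kg) or histamine diphosphate (20–50 μg/kg) and read as change in airway pressure by transducer. Each compound was tested against both agonists in different dogs, and the results were combined and averaged. Effect is % inhibition of control constriction, with at least three dogs per dose. Drugs were dissolved fresh in distilled water, diluted in saline and kept on ice.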

Canis familiaris [2] = experiment: Bronchodilator activity in dog assessed as degree of inhibition of carbachol or histamine-induced bronchoconstriction at 530 to 1060 mg/kg, it relative to control; type: functional, Canis lupus familiaris; conditions: dose mg/kg 530-1060; route endotracheal
Outline: (§2)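 Anesthetized dogs, trachea cannulated with a nonbreathing valve. Bronchoconstriction induced by iv carbachol (2–4 μg/kg) or histamine diphosphate (20–50 μg/kg) in separate animals, and airway pressure recorded by transducer. Drug stocks were made fresh in distilled water, diluted in saline and kept on ice. Read-out was percent inhibition of control constriction, averaged over at least three dogs per dose at the higher dose. Carbachol and histamine data were combined.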

Canis familiaris [3] = experiment: Bronchodilator activity in dog assessed as degree of inhibition of carbachol or histamine-induced bronchoconstriction at 520 to 1040 mg/kg, it relative to control; type: functional, Canis lupus familiaris; conditions: dose mg/kg 520-1040; route endotracheal; outline: as §2
Canis familiaris [4] = experiment: Cardiotoxicity in spontaneously respiring dog assessed as time of increase in heart rate at 25 to 50 mg/kg, iv relative to control; type: toxicity, organism-based, Canis lupus familiaris; parameters: dose 25-50 mg/kg, route intravenous; conditions: in vivo
Outline: (§3)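 Anesthetized, spontaneously respiring dogs. Heart rate was taken from a lead II EKG, and blood pressure from the right femoral artery by transducer. The increase in heart rate (beats/min) was scored on a graded scale with more than 4 dogs per dose, and its duration was recorded. Drugs were dissolved fresh in distilled water, diluted in physiological saline and kept on ice.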

Canis familiaris [5] = experiment: Bronchodilator activity in dog assessed as degree of inhibition of carbachol or histamine-induced bronchoconstriction at 25 to 50 mg/kg, iv relative to control; type: functional, Canis lupus familiaris; conditions: dose mg/kg 25-50; outline: as §2
Canis familiaris [6] = experiment: Cardiotoxicity in spontaneously respiring dog assessed as degree of increase in heart rate at 25 to 50 mg/kg, iv relative to control; type: toxicity, organism-based, Canis lupus familiaris; parameters: dose 25-50 mg/kg, route intravenous; conditions: in vivo; outline: as §3
Canis familiaris [7] = experiment: Cardiotoxicity in spontaneously respiring dog assessed as degree of increase in heart rate at 520 to 1040 mg/kg, it relative to control; type: toxicity, organism-based, Canis lupus familiaris; parameters: dose 520-1040 mg/kg, route endotracheal; conditions: in vivo, inhaled_or_intranasal; outline: as §3
Canis familiaris [8] = experiment: Bronchodilator activity in dog assessed as time of inhibition of carbachol or histamine-induced bronchoconstriction at 520 to 1040 mg/kg, it relative to control; type: functional, Canis lupus familiaris; conditions: dose mg/kg 520-1040; route endotracheal; outline: as §1
Canis familiaris [9] = experiment: Cardiotoxicity in spontaneously respiring dog assessed as time of increase in heart rate at 520 to 1040 mg/kg, it relative to control; type: toxicity, organism-based, Canis lupus familiaris; parameters: dose 520-1040 mg/kg, route endotracheal; conditions: in vivo, inhaled_or_intranasal
Outline: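 Anesthetized, spontaneously respiring dogs. Heart rate monitored by lead II EKG, with blood pressure taken from the right femoral artery by pressure transducer and recorded on a polygraph. Drug stocks made fresh in distilled water, diluted in physiological saline and kept on ice. Dosing was iv, id or it as listed. The duration of the heart-rate increase was recorded in h, with more than 4 dogs per dose.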

Canis familiaris [10] = experiment: Bronchodilator activity in dog assessed as time of inhibition of carbachol or histamine-induced bronchoconstriction at 25 to 50 mg/kg, iv relative to control; type: functional, Canis lupus familiaris; conditions: dose mg/kg 25-50
Outline: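 Dog airway model: anesthetized, cannulated via a nonbreathing valve, with airway pressure changes recorded after iv carbachol (2–4 μg/kg) or histamine diphosphate (20–50 μg/kg) challenge, each agonist in different animals. Compounds were given iv, intraduodenally or intratracheally from fresh aqueous stocks diluted in saline. Duration (h) of inhibition of induced bronchoconstriction was followed, and the two agonist datasets were pooled.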

Structure (SMILES) | Time (Canis familiaris [1]) | inhibition (INH) (Canis familiaris [2]) | inhibition (INH) (Canis familiaris [3]) | Time (Canis familiaris [4]) | inhibition (INH) (Canis familiaris [5]) | Activity (Canis familiaris [6]) | Activity (Canis familiaris [7]) | Time (Canis familiaris [8]) | Time (Canis familiaris [9]) | Time (Canis familiaris [10])
Cc1ccc(CC(=O)Oc2ccc([C@@H](O)CNC(C)(C)C)cc2OC(=O)Cc2ccc(C)cc2)cc1.Cl | 2 h | 40% |  |  |  |  |  |  |  | 
CC(=O)Oc1cc([C@@H](O)CNC(C)(C)C)ccc1OC(=O)c1ccc(C)cc1.CS(=O)(=O)O |  |  | >70% | < 0.5 h | >70% | 40% | 5% | >1 h | < 1 h | <1 h
